ChEMBL document CHEMBL1152697, “Design, synthesis and SAR studies of 4-allyoxyaniline amides as potent 15-lipoxygensae inhibitors” (Bioorg Med Chem, 2009)

Assay: Inhibition of soybean 15-lipoxygenase
Parameters: species or system Glycine max
Summary of the method: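 Soybean 15-lipoxygenase (final 167 U/mL) in 0.1 M borate buffer pH 9, linoleic acid substrate (final 134 μM), 20 ± 1 °C. Compounds added in DMSO (final 1%), DMSO-only controls, inhibitor plus substrate as blank. Absorbance at 234 nm read for 60 s after enzyme addition. Enzyme kept on ice. At least six control tubes and triplicate tubes per inhibitor. IC50 by linear interpolation around 50% activity, mean ± SD.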

SMILES	IC50
C=CCOc1ccc(NC(=O)C2CCCC2)cc1	4.1 µM
C=CCOc1ccc(NC(=O)C(C)C)cc1	12.9 µM
C=CCOc1ccc(NC(=O)C2CC2)cc1	6.1 µM
C=CCOc1ccc(OC(=O)c2ccccc2)cc1	6.2 µM
C=CCOc1ccc(NC(=O)c2cccc(F)c2)cc1	5.6 µM
C=CCOc1ccc(NC(=O)C2CCCCC2)cc1	6.4 µM
C=CCOc1ccc(NC(=O)C23CC4CC(CC(C4)C2)C3)cc1	0.67 µM
C=CCOc1ccc(NC(=O)C2CCC2)cc1	2.2 µM
C=CCOc1ccc(NC(=O)c2ccccc2)cc1	3.3 µM
C=CCOc1ccc(NC(=O)c2ccc(F)cc2)cc1	3.8 µM
C=CCOc1ccc(NC(=O)c2ccc(Cl)cc2)cc1	8.8 µM
C=CCOc1ccc(NC(=O)c2ccc(OC)cc2)cc1	13.8 µM
C=CCOc1ccc(NC(=O)c2ccc(C)cc2)cc1	10.1 µM
C=CCOc1ccc(NC(=O)c2cccc(C)c2)cc1	6.7 µM
C=CCOc1ccc(NC(=O)c2cccc(OC)c2)cc1	17 µM
C=CCc1ccc(OC(=O)c2ccccc2)cc1	6.7 µM
C=CCOc1ccc(NC(=O)c2cccc(Cl)c2)cc1	8.1 µM
C=CCc1ccc(OC)cc1 [ESTRAGOLE]	64.1 µM
C=CCc1ccc(O)c(OC)c1 [EUGENOL]	38.2 µM
C=CCc1ccc(OC(=O)c2ccccc2)c(OC)c1 [EUGENYL BENZOAT]	7 µM
C=CCc1ccc(OC)c(OC)c1 [METHYLEUGENOL]	96.1 µM
